The record followed here is publication PMC6644768 (ACS Omega, 2018).

Usually IC50 stands for the concentration at which inhibition is half-maximal. Read a low IC50 as inhibition by little substance.

What all share (format): cell-based
Experiment [1] concerns HeLa cells. The experiment is described as follows: Mitotic index by phospho-histone H3 staining. The conditions noted are these: 20 nM; control 3 ± 0.2. In a few lines:
(§1)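 HeLa cells exposed to 75 and 200 nM test compound or 20 nM reference agent for 12 h. Cells immunostained for phospho-histone H3 (Ser10), with DNA counterstained by Hoechst 33258. Mitotic index scored either from DNA morphology or as phospho-H3-positive cells. Experiment performed three times; error given as standard deviation.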

Another experiment relates to MCF 10A cells. Put plainly: IC50 determination, sulforhodamine B assay, MCF 10A. As to conditions: one cell cycle. The gist of the method: (§2)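 Sulforhodamine B proliferation assay as run for A549, but with cells exposed to test compound for one cell cycle. Read-out: TCA fixation, dye binding, Tris solubilization, absorbance at 520 nm. IC50 fitted by nonlinear regression; each cell line determined three times independently. Culture media: HeLa and MCF-7 in Eagle's MEM; L929 and B16F10 in DMEM; MCF 10A in DMEM/F12K with 10% FBS, EGF, hydrocortisone and insulin.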
A general note: In SRB staining, fixed cells bind dye roughly in proportion to their protein.

The subject of experiment [2] is HeLa cells. Put plainly: Mitotic index by Hoechst 33258 staining. The conditions noted are these: 20 nM; control 3 ± 0.6. In a few lines:
as §1

For a further experiment, the system named is MCF-7 cells. Put plainly: IC50 determination, sulforhodamine B assay, MCF-7. As to conditions: MCF-7, one cell cycle. The gist of the method: as §2
The test system of a further experiment is ROS in HeLa cells. The experiment is described as follows: Intracellular ROS by DCFDA dye. As to conditions: 6 h, control 2.4 ± 0.1.
In experiment [3] the test system is A549 cells. Put plainly: IC50 determination, sulforhodamine B assay, A549. As to conditions: A549 cell line, 24 h. The gist of the method:
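A549 cells (F-12K medium, 10% FBS) plated at 10 000 cells/well and grown 24 h, then exposed to a range of test compound concentrations for 24 h. Sulforhodamine B read-out: fixation in 50% TCA for 1 h at 4 °C, then 0.4% dye in 1% acetic acid for 1 h, 1% acetic acid washes, and solubilization in 10 mM Tris pH 10.0. Absorbance read at 520 nm. IC50 from nonlinear regression, three independent determinations.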

The subject of experiment [4] is A549 cells. The experiment is described as follows: Scratch wound healing assay. As to conditions: 100 nM.
The test system of experiment [5] is HeLa cells. The experiment is described as follows: PI staining of dead cells. As to conditions: 20 nM, 24 h; control 6%. The gist of the method: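 HeLa cells on coverslips (2.5 × 10^4 cells/well, 24 h) given vehicle (0.1% DMSO), 75 or 200 nM test compound, or 20 nM reference agent for 24 h. Plates centrifuged at 2500 rpm for 15 min and washed in PBS. Cells stained with propidium iodide for 15 min at room temperature in the dark and imaged. PI-positive cells counted as a percentage. Two independent sets.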

Another experiment relates to tubulin in HeLa cells. The experiment is described as follows: Soluble and polymeric tubulin in cells by western blot. The conditions noted are these: 25 nM, control 2.1 ± 0.4.

Consider `COc1ccc(/C=C\c2cc(OC)c(OC)c(OC)c2)cc1O` [CA-4, combretastatin A-4], for which, in the experiment with HeLa cells [1], the “mitotic index, phospho-histone staining (percentage of mitotic cells)” value is on record as 38 ± 0.3%. Moreover, the concentration for half-maximal inhibition (IC50) in the experiment on MCF 10A cells is 144 ± 31 nM; in the experiment with MCF-7 cells, 18 ± 3 nM; in the experiment with A549 cells [3], 112 ± 7 nM. Besides, the “mitotic index, Hoechst staining” value in the experiment with HeLa cells [2] is recorded as 40 ± 1.2. Moreover, in the experiment on ROS in HeLa cells (20 nM), the “fluorescence intensity of DCFDA per cell” value is on record as 3.6 ± 0.4. In the experiment with A549 cells [4] (10 h), the “inhibition of migration of A549 cells” value is listed as 77 ± 5%. The rate of migration in the experiment on A549 cells [4] (vehicle 3 ± 0.7) worked out at 0.4 ± 0.2 μm/h. The PI-stained positive cells in the experiment on HeLa cells [5] worked out at 87%.
Consider `OO` [Compound H2O2, H2O2], for which, in the experiment with ROS in HeLa cells (100 μM), the “fluorescence intensity of DCFDA per cell” value was 4.5 ± 0.2.
Take `CC[C@]1(O)C[C@@H]2CN(CCc3c([nH]c4ccccc34)[C@@](C(=O)OC)(c3cc4c(cc3OC)N(C)[C@H]3[C@@](O)(C(=O)OC)[C@H](OC(C)=O)[C@]5(CC)C=CCN6CC[C@]43[C@@H]65)C2)C1` [vinblastine]: the “ratio of polymeric to soluble tubulin” value in the experiment on tubulin in HeLa cells was 1.4 ± 0.9.
